Experimental data from ChEMBL document CHEMBL5724801, “EUbOPEN Chemogenomics Library - Multiplex” (2024).
Values joined by “and” are separate entries in the source; they are usually repeats but may differ in a detail not shown here. Identical values can stand only once.

Tested on: U2OS
Assay: Multiplex assay against U2OS
Format: toxicity, cell-based
Conditions: human
Outline: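 On a CQ1 microscope at 37°C and 5% CO2, live cells were imaged after compound addition. They had been stained at seeding with Hoechst33342, BioTracker Green Microtubule Cytoskeleton Dye, MitoTracker Red and Annexin V Alexa Fluor 680. CellPathfinder machine-learning gating assigned cells to Hoechst high-intensity objects or normal cells, normal cells to healthy, pyknosed or fragmented nuclei, and pyknosed cells to mitotic or apoptotic. Tubulin, mitochondrial-mass and membrane-permeability phenotypes are per cents of healthy-nucleus cells.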

[1] = 12 h, 1 µM, compound concentration 1 uM
[2] = 12 h, 10 µM, compound concentration 10 uM
[3] = 24 h, 1 µM, compound concentration 1 uM
[4] = 24 h, 10 µM, compound concentration 10 uM
[5] = 48 h, 1 µM, compound concentration 1 uM
[6] = 48 h, 10 µM, compound concentration 10 uM

Compound: O=C(NCCO)c1cccc(-c2cc(Nc3ccc(OC(F)(F)F)cc3)ncn2)c1
- Population Apoptotic (%) [1]: 64% and 84%
- Population Fragmented Nuclei (%) [1]: 13% and 15%
- Population Healthy Nuclei (%) [1]: 72% and 73%
- Population Hoechst High Intensity Objects (%) [1]: 1%
- Population Membrane Permeable-Phenotype (%) [1]: 3% and 4%
- Population Mitochondria Different-Phenotype (%) [1]: 3%
- Population Mitotic Cells (%) [1]: 35% and 15%
- Population Normal (%) [1]: 98%
- Population Pyknosed Nuclei (%) [1]: 13% and 10%
- Population Tubulin-Different-Phenotype (%) [1]: 1% and 4%
- Total Cell Count [1]: 213 and 128
- Population Apoptotic (%) [2]: 84% and 100%
- Population Fragmented Nuclei (%) [2]: 21% and 20%
- Population Healthy Nuclei (%) [2]: 66% and 68%
- Population Hoechst High Intensity Objects (%) [2]: 4% and 2%
- Population Membrane Permeable-Phenotype (%) [2]: 9%
- Population Mitochondria Different-Phenotype (%) [2]: 7% and 15%
- Population Mitotic Cells (%) [2]: 15% and 0%
- Population Normal (%) [2]: 95% and 97%
- Population Pyknosed Nuclei (%) [2]: 12%
- Population Tubulin-Different-Phenotype (%) [2]: 6% and 3%
- Population Apoptotic (%) [3]: 70% and 86%
- Population Fragmented Nuclei (%) [3]: 16% and 20%
- Population Healthy Nuclei (%) [3]: 73% and 69%
- Population Hoechst High Intensity Objects (%) [3]: 1%
- Population Membrane Permeable-Phenotype (%) [3]: 3% and 7%
- Population Mitochondria Different-Phenotype (%) [3]: 3% and 5%
- Population Mitotic Cells (%) [3]: 29% and 13%
- Population Normal (%) [3]: 98%
- Population Pyknosed Nuclei (%) [3]: 9%
- Population Tubulin-Different-Phenotype (%) [3]: 2% and 4%
- Total Cell Count [3]: 256 and 156
- Population Apoptotic (%) [4]: 82% and 100%
- Population Fragmented Nuclei (%) [4]: 22% and 15%
- Population Healthy Nuclei (%) [4]: 64% and 78%
- Population Hoechst High Intensity Objects (%) [4]: 4% and 1%
- Population Membrane Permeable-Phenotype (%) [4]: 6% and 12%
- Population Mitochondria Different-Phenotype (%) [4]: 3% and 13%
- Population Mitotic Cells (%) [4]: 17% and 0%
- Population Normal (%) [4]: 95% and 98%
- Population Pyknosed Nuclei (%) [4]: 12% and 5%
- Population Tubulin-Different-Phenotype (%) [4]: 1% and 4%
- Population Apoptotic (%) [5]: 88% and 96%
- Population Fragmented Nuclei (%) [5]: 15% and 20%
- Population Healthy Nuclei (%) [5]: 75% and 65%
- Population Hoechst High Intensity Objects (%) [5]: 2%
- Population Membrane Permeable-Phenotype (%) [5]: 6% and 9%
- Population Mitochondria Different-Phenotype (%) [5]: 3% and 4%
- Population Mitotic Cells (%) [5]: 11% and 3%
- Population Normal (%) [5]: 97%
- Population Pyknosed Nuclei (%) [5]: 8% and 14%
- Population Tubulin-Different-Phenotype (%) [5]: 4% and 6%
- Total Cell Count [5]: 417 and 206
- Population Apoptotic (%) [6]: 92% and 91%
- Population Fragmented Nuclei (%) [6]: 18% and 26%
- Population Healthy Nuclei (%) [6]: 72% and 64%
- Population Hoechst High Intensity Objects (%) [6]: 3% and 2%
- Population Membrane Permeable-Phenotype (%) [6]: 8% and 5%
- Population Mitochondria Different-Phenotype (%) [6]: 3% and 7%
- Population Mitotic Cells (%) [6]: 7% and 8%
- Population Normal (%) [6]: 96% and 97%
- Population Pyknosed Nuclei (%) [6]: 9% and 8%
- Population Tubulin-Different-Phenotype (%) [6]: 6% and 1%

Compound: CC[C@H]1OC(=O)[C@H](C)[C@@H](O[C@H]2C[C@@](C)(OC)[C@@H](O)[C@H](C)O2)[C@H](C)[C@@H](O[C@@H]2O[C@H](C)C[C@H](N(C)C)[C@H]2O)[C@@]2(C)CC(C)=C(O2)[C@H](C)[C@@H](O)[C@]1(C)O
- Population Apoptotic (%) [1]: 50% and 84%
- Population Fragmented Nuclei (%) [1]: 19% and 23%
- Population Healthy Nuclei (%) [1]: 63% and 62%
- Population Hoechst High Intensity Objects (%) [1]: 3% and 1%
- Population Membrane Permeable-Phenotype (%) [1]: 33% and 21%
- Population Mitochondria Different-Phenotype (%) [1]: 23% and 14%
- Population Normal (%) [1]: 96% and 98%
- Population Pyknosed Nuclei (%) [1]: 17% and 14%
- Population Tubulin-Different-Phenotype (%) [1]: 25% and 14%
- Total Cell Count [1]: 226 and 91
- Population Apoptotic (%) [2]: 65% and 73%
- Population Fragmented Nuclei (%) [2]: 34% and 21%
- Population Healthy Nuclei (%) [2]: 40% and 47%
- Population Hoechst High Intensity Objects (%) [2]: 7% and 4%
- Population Membrane Permeable-Phenotype (%) [2]: 82% and 72%
- Population Mitochondria Different-Phenotype (%) [2]: 63% and 81%
- Population Mitotic Cells (%) [2]: 34% and 26%
- Population Normal (%) [2]: 92% and 95%
- Population Pyknosed Nuclei (%) [2]: 25% and 31%
- Population Tubulin-Different-Phenotype (%) [2]: 89% and 96%
- Total Cell Count [2]: 223 and 128
- Population Apoptotic (%) [3]: 65% and 72%
- Population Fragmented Nuclei (%) [3]: 20% and 19%
- Population Healthy Nuclei (%) [3]: 63% and 64%
- Population Hoechst High Intensity Objects (%) [3]: 4% and 5%
- Population Membrane Permeable-Phenotype (%) [3]: 20% and 14%
- Population Mitochondria Different-Phenotype (%) [3]: 15% and 14%
- Population Mitotic Cells (%) [3]: 35% and 27%
- Population Normal (%) [3]: 95% and 94%
- Population Pyknosed Nuclei (%) [3]: 16%
- Population Tubulin-Different-Phenotype (%) [3]: 17% and 10%
- Total Cell Count [3]: 256 and 115
- Population Apoptotic (%) [4]: 67% and 82%
- Population Fragmented Nuclei (%) [4]: 33% and 24%
- Population Healthy Nuclei (%) [4]: 36% and 45%
- Population Hoechst High Intensity Objects (%) [4]: 5% and 4%
- Population Membrane Permeable-Phenotype (%) [4]: 56% and 75%
- Population Mitochondria Different-Phenotype (%) [4]: 65% and 86%
- Population Mitotic Cells (%) [4]: 32% and 17%
- Population Normal (%) [4]: 94% and 95%
- Population Pyknosed Nuclei (%) [4]: 29% and 30%
- Population Tubulin-Different-Phenotype (%) [4]: 76% and 88%
- Total Cell Count [4]: 210 and 121
- Population Apoptotic (%) [5]: 67% and 78%
- Population Fragmented Nuclei (%) [5]: 19% and 32%
- Population Healthy Nuclei (%) [5]: 54% and 58%
- Population Hoechst High Intensity Objects (%) [5]: 9% and 2%
- Population Membrane Permeable-Phenotype (%) [5]: 13% and 12%
- Population Mitochondria Different-Phenotype (%) [5]: 8% and 12%
- Population Mitotic Cells (%) [5]: 32% and 21%
- Population Normal (%) [5]: 91% and 97%
- Population Pyknosed Nuclei (%) [5]: 26% and 9%
- Population Tubulin-Different-Phenotype (%) [5]: 11% and 7%
- Total Cell Count [5]: 300 and 147
- Population Apoptotic (%) [6]: 85% and 83%
- Population Fragmented Nuclei (%) [6]: 37% and 20%
- Population Healthy Nuclei (%) [6]: 31% and 42%
- Population Hoechst High Intensity Objects (%) [6]: 7% and 9%
- Population Membrane Permeable-Phenotype (%) [6]: 58% and 62%
- Population Mitochondria Different-Phenotype (%) [6]: 55% and 81%
- Population Mitotic Cells (%) [6]: 14% and 16%
- Population Normal (%) [6]: 92% and 90%
- Population Pyknosed Nuclei (%) [6]: 31% and 36%
- Population Tubulin-Different-Phenotype (%) [6]: 63% and 88%
- Total Cell Count [6]: 236 and 112
